Results: publication PMC6128401 (Molecular pharmaceutics, 2017)

Key:
[1] = Chemical stability in phosphate buffered saline; assay type: physicochemical; settings: PBS at RT, up to/after 4 h incubation
How it was run: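 ¹⁷⁷Lu-labelled peptide (120 pmol/mL) was kept in phosphate buffered saline at room temperature. Aliquots were taken at intervals up to […] and analysed by HPLC for percentage intact radiopeptide relative to post-labelling radiochemical purity.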

[2] = Renal toxicity: creatinine and urea in serum; assay type: in vivo, BALB/c nude mice
How it was run: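 The same treated double-xenografted nude mice (saline, 15 or 30 MBq i.v.; n=5) gave weekly venous blood samples. Serum creatinine and urea were measured with specific kits on a semiautomatic biochemical analyser. Values were compared between treated and control groups over weeks from cell inoculation (week −2) onward.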

[3] = biological target: T1, A431-CCK2R cell line expressing the human CCK2R (Homo sapiens, UniProt P32239); assay: Cell uptake; assay type: cell-based; settings: A431-CCK2R cells, 2 h incubation, 0.4 nM
T1 sequence (P32239 1-447): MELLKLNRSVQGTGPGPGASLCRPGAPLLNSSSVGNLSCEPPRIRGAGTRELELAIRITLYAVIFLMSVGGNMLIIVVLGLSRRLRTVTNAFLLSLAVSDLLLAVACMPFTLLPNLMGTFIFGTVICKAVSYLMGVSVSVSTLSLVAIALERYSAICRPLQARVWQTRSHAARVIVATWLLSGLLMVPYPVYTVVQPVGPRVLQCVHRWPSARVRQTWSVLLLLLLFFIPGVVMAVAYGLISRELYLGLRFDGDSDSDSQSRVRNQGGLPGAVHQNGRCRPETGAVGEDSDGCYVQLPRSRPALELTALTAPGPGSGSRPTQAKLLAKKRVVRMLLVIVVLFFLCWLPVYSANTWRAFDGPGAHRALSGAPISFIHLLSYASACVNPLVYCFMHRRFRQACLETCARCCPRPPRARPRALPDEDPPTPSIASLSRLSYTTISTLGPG
How it was run: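 A431-CCK2R and A431-mock cells were cultured in DMEM with 10% FBS, penicillin/streptomycin/L-glutamine at 37°C, 5% CO₂. They were seeded at 1.0×10⁶ cells/well and grown 48 h to confluency. Peptides were labelled with ¹⁷⁷LuCl₃ (~50 GBq/µmol) in ascorbate buffer pH 5 with gentisic acid and L-Met, 80°C. Triplicate wells received ~100,000 cpm (0.4 nM) for 2 h. The internalized fraction was gamma-counted as % of total added.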

[4] = Biodistribution: uptake in normal organs and tissues; assay type: in vivo, BALB/c nude mice; settings: 30 min p.i.
How it was run: (§1)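 Female and male BALB/c nude mice, 5-6 weeks old, carried A431-CCK2R and A431-mock xenografts in opposite flanks (2×10⁶ cells each). Tumours grew for ~14 days to ~0.2 g. Kit-prepared ¹⁷⁷Lu-peptide, 1 MBq (20 pmol; 50 GBq/µmol), was injected into the tail vein. Groups of five were killed at 30 min, 4 h, 1 d, 2 d, 3 d and 7 d; dissected tissues were gamma-counted and expressed as % IA/g.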

[5] = test system: A431-CCK2R xenografts; assay: Experimental radionuclide therapy, receptor-positive tumour growth; assay type: in vivo, BALB/c nude mice; settings: for mean SGR A431-CCK2R: single i.v. treatment; for TVDT increase by a factor in comparison to the control group: A431-CCK2R tumours
[6] = Stability against enzymatic degradation in human serum; assay type: in vitro ADME
How it was run: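 The ¹⁷⁷Lu-labelled peptide was incubated in human serum at 37°C and sampled at time points up to 24 h. Proteins were precipitated with acetonitrile (1:1.5) and centrifuged; supernatant was diluted 1:1 with water before HPLC for intact radiopeptide. Half-life came from first-order exponential decay fitting.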

[7] = test system: A431-CCK2R xenografts; assay: Biodistribution: uptake in receptor-positive tumour xenograft; assay type: in vivo, BALB/c nude mice; settings: 30 min p.i.
How it was run: as §1

[8] = assay type: physicochemical
How it was run: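 Labelling used ~2 GBq ¹⁷⁷LuCl₃ in 1 mL dilute HCl, heated at 80°C for 15-25 min. Kits were stored up to 6 months; labelled product was held up to 48 h at room temperature or −20°C. Radiochemical purity was measured by RP-HPLC.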

[9] = test system: A431-mock xenografts; assay: Experimental radionuclide therapy, receptor-negative tumour growth; assay type: in vivo, BALB/c nude mice; settings: for mean SGR A431-mock: single i.v. treatment
[10] = Medullary toxicity: white blood cell and platelet counts; assay type: in vivo, BALB/c nude mice
How it was run: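 Double-xenografted nude mice were dosed as in the therapy study (saline, 15 or 30 MBq i.v.), n=5. Weekly, 0.1 mL venous blood was drawn from the superficial temporal vein by lancet, up to eight samples per animal. White blood cells and platelets were counted on an automatic haematology analyser. Counts were expressed relative to basal values (week −2 = inoculation; week 0 = treatment).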

[11] = 15 MBq group, week 0 (week of treatment)
[12] = 15 MBq group, week -2 (cell inoculation)
[13] = 30 MBq group, week 0 (week of treatment)
[14] = 30 MBq group, week -2 (cell inoculation)
[15] = 15 MBq, one week after treatment

Q: With CSCC[C@H](NC(=O)[C@H](Cc1c[nH]c2ccccc12)NC(=O)[C@H]1CCCCNC(=O)[C@H](NC(=O)CN2CCN(CC(=O)O)CCN(CC(=O)O)CCN(CC(=O)O)CC2)CCC(=O)N[C@@H](C)C(=O)N[C@@H](Cc2ccc(O)cc2)C(=O)N1)C(=O)N[C@@H](CC(=O)O)C(=O)N[C@@H](Cc1ccccc1)C(N)=O [^177Lu-DOTA-cyclo-MG1, metal not drawn] as the molecule, how does the “RCP during incubation in PBS” value [1] read?
A: 86%

Q: What about the “Creatinine (reference value 0.1-0.5)” value [2, 11] of the same molecule?
A: 0.3 ± 0.2 mg/dL

Q: What about the “Urea (reference value 17-38)” value [2, 11] of the same molecule?
A: 26 ± 2 mmol/L

Q: And the “Creatinine (reference value 0.1-0.5)” value ([2]; 15 MBq group, week 1)?
A: 0.2 ± 0.1 mg/dL

Q: And the “Urea (reference value 17-38)” value ([2]; 15 MBq group, week 1)?
A: 32 ± 3 mmol/L

Q: What about the “Creatinine (reference value 0.1-0.5)” value ([2]; 15 MBq group, week 2) of the same molecule?
A: 0.3 ± 0.1 mg/dL

Q: What about the “Urea (reference value 17-38)” value ([2]; 15 MBq group, week 2) of the same molecule?
A: 33 ± 2 mmol/L

Q: And the “Creatinine (reference value 0.1-0.5)” value ([2]; 15 MBq group, week 3)?
A: 0.3 ± 0.2 mg/dL

Q: What about the “Creatinine (reference value 0.1-0.5)” value ([2]; 15 MBq group, week 4) of the same molecule?
A: 0.5 ± 0.1 mg/dL

Q: What about the “Creatinine (reference value 0.1-0.5)” value ([2]; 15 MBq group, week 5) of the same molecule?
A: 0.7 mg/dL

Q: What about the “Creatinine (reference value 0.1-0.5)” value ([2]; 15 MBq group, week -1) of the same molecule?
A: 0.2 ± 0.1 mg/dL

Q: And the “Urea (reference value 17-38)” value ([2]; 15 MBq group, week -1)?
A: 33 ± 4 mmol/L

Q: And the “Creatinine (reference value 0.1-0.5)” value [2, 12]?
A: 0.2 ± 0.1 mg/dL

Q: And the “Urea (reference value 17-38)” value [2, 12]?
A: 31 ± 3 mmol/L

Q: What about the “urea above the upper limit of the reference value” ([2]; 15 MBq, beginning from week 3 after treatment) of the same molecule?
A: 39 to 48 mmol/L

Q: What about the “Creatinine (reference value 0.1-0.5)” value [2, 13] of the same molecule?
A: 0.3 ± 0.2 mg/dL

Q: And the “Urea (reference value 17-38)” value [2, 13]?
A: 32 ± 5 mmol/L

Q: And the “Creatinine (reference value 0.1-0.5)” value ([2]; 30 MBq group, week 1)?
A: 0.3 ± 0.1 mg/dL

Q: And the “Urea (reference value 17-38)” value ([2]; 30 MBq group, week 1)?
A: 29 ± 4 mmol/L

Q: What about the “Creatinine (reference value 0.1-0.5)” value ([2]; 30 MBq group, week 2) of the same molecule?
A: 0.2 ± 0.1 mg/dL

Q: And the “Creatinine (reference value 0.1-0.5)” value ([2]; 30 MBq group, week 3)?
A: 0.5 ± 0.2 mg/dL

Q: And the “Creatinine (reference value 0.1-0.5)” value ([2]; 30 MBq group, week -1)?
A: 0.2 ± 0.1 mg/dL

Q: And the “Urea (reference value 17-38)” value ([2]; 30 MBq group, week -1)?
A: 28 ± 3 mmol/L

Q: What about the “Creatinine (reference value 0.1-0.5)” value [2, 14] of the same molecule?
A: 0.2 ± 0.1 mg/dL

Q: And the “Urea (reference value 17-38)” value [2, 14]?
A: 27 ± 5 mmol/L

Q: And the “urea levels above the reference limit” value ([2]; 30 MBq, beginning from week 2 after treatment)?
A: 39 to 52 mmol/L

Q: And the “creatinine levels above the reference limit” value ([2]; 30 MBq, beginning from week 4 after treatment)?
A: 0.6 to 0.8 mg/dL

Q: And the “internalized radioligand fraction (% of total)” value [3]?
A: 15.2±2.6%

Q: What about the “kidney uptake, maximal value” [4] of the same molecule?
A: 1.75 % IA/g

Q: What about the “mean SGR A431-CCK2R” value ([5]; 15 MBq group (0.6 nmol)) of the same molecule?
A: 0.046±0.002

Q: What about the “mean SGR A431-CCK2R” value ([5]; 30 MBq group (1.2 nmol)) of the same molecule?
A: 0.031±0.006

Q: What about the “TVDT increase by a factor in comparison to the control group” value (“TVDT increase by a factor in comparison” for short) ([5]; high activity group (30 MBq)) of the same molecule?
A: 2.6

Q: What about the “TVDT increase by a factor in comparison” value ([5]; low activity group (15 MBq)) of the same molecule?
A: 1.8

Q: And the half-life [6]?
A: 30.1 h

Q: And the maximal tumour uptake [7]?
A: 5.18 % IA/g

Q: And the “improvement of RCP by freezer storage” value ([8]; -20°C versus RT)?
A: ~ 10%

Q: What about the “degree of Met-oxidation” value ([8]; during storage of the kits) of the same molecule?
A: 3.8-6.1%

Q: And the “mean RCP for the different time points after storage of the kits” value ([8]; kit storage up to 6 months, n=4)?
A: 89.4±7.9%

Q: And the RCP after preparation ([8]; kit-prepared, directly after preparation)?
A: 93.3±1.6%

Q: What about the “RCP at 24 h after preparation” value ([8]; stored at RT) of the same molecule?
A: 89.8±2.8%

Q: And the “RCP up to 4 h after preparation” value ([8]; stored at RT)?
A: > 92%

Q: What about the “mean SGR A431-mock” value ([9]; 15 MBq group (0.6 nmol)) of the same molecule?
A: 0.065±0.006

Q: What about the “mean SGR A431-mock” value ([9]; 30 MBq group (1.2 nmol)) of the same molecule?
A: 0.051±0.006

Q: And the “TVDT increase by a factor in comparison” value ([9]; A431-mock tumours, high activity group (30 MBq))?
A: 1.5

Q: What about the “reduction in PLT counts compared to the basal value” [10, 15] of the same molecule?
A: 51.2-52.8%

Q: What about the “reduction in WBC counts compared to the basal value” [10, 15] of the same molecule?
A: 37.8-40.8%

Q: And the PLT value ([10]; 15 MBq, week 2 after treatment, reference 558-1,454)?
A: 531±26 ×10^9/L

Q: What about the “decline of PLT value compared to the basal value” ([10]; 30 MBq, after treatment) of the same molecule?
A: 44.8-58.0%

Q: And the “reduction of WBC value compared to the basal value” ([10]; 30 MBq, week 1 after treatment)?
A: 67.2-70.9%

Q: And the “PLT value below the reference values” ([10]; 30 MBq, week 1 and 2 after treatment)?
A: 486-530 ×10^9/L

Q: And the “WBC value below the lower reference limit” value ([10]; 30 MBq, week 1 and 2 after treatment, reference 3.11-13.04)?
A: 2.17-2.94 ×10^9/L
